The text below walks through data of publication PMC10938339 (ACS Omega, 2024).

pIC50: −log10 of the molar value. Where two headings read alike, the source gives them in different places.

Data set [1] concerns the target T1, PPT1 (Homo sapiens, UniProt P50897).
T1 sequence (P50897 28-306): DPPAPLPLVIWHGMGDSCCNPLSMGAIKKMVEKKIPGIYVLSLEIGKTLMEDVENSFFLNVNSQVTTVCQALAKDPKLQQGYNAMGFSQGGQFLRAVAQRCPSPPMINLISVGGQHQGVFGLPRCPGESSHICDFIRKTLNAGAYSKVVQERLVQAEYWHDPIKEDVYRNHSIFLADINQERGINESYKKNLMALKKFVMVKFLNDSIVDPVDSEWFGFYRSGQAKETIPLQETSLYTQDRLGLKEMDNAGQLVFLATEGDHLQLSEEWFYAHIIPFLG
As to the kind of experiment: biochemical. To be noted: for pIC50: IC50 (95 % CI).

The test system of data set [2] is PPT1. To be noted: cited from earlier work.
For data set [3], the system named is neuroblastoma SH-SY5Y cell line. It counts as cell-based, human. Particulars: 48 h treatment, alamarBlue 18 h; NA = not active. Background: Alamar Blue is a resazurin reagent that responds to reducing activity.
A further data set has as its target T2, PPT1 in HepG2 cells (Homo sapiens, UniProt P50897).
T2 sequence (P50897 28-306): T1 sequence (P50897 28-306)
In words: PPT1 inhibition in HepG2 cells. It counts as cell-based. To be noted: intact cells treated 5 h, activity relative to DMSO control. The method in brief: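 HepG2 cells in DMEM + 10% FBS (37 °C, 5% CO2) were seeded overnight, then exposed to compound in medium for 5 h. They were lysed in MPER with protease inhibitor and 0.5% Triton X-100, spun at 14,000 rpm for 15 min, and protein-normalised. Lysates were assayed with MU-6S-Palm-βGlc plus β-glucosidase (4-MU fluorescence, Ex 365/Em 448, 4-MU standard curve). Biological duplicates, technical triplicates; activity relative to DMSO.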

Data set [4] concerns the target T3, PPT1 in HepG2 cell extracts (Homo sapiens, UniProt P50897).
T3 sequence (P50897 28-306): T1 sequence (P50897 28-306)
As to the kind of experiment: PPT1 inhibition in HepG2 cell extracts. It counts as biochemical. To be noted: cell extracts treated 1 h. In outline: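 HepG2 lysates, prepared as for cells (MPER, protease inhibitor, 0.5% Triton X-100, 14,000 rpm spin), were treated directly with compound for 1 h. PPT1 activity was then read with the MU-6S-Palm-βGlc/β-glucosidase assay, measuring 4-methylumbelliferone fluorescence. Biological duplicates with technical triplicates; percent activity expressed relative to DMSO control.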

The conditions of data set [5]: cited from earlier work.
For data set [6] the following is noted: cited from earlier work. This is another data set of the same source.

By pIC50 is commonly meant −log10 of the IC50, conventionally taken in molar units. A higher pIC50 goes with a low IC50. On to `CCN(CC)Cc1cc(Nc2ccnc3cc(Cl)ccc23)ccc1O` [Amodiaquine], for which, at PPT1 [1], the pIC50 is 3.46. Same read-out and setting: the value for `CCN(CC)CCCC(C)Nc1ccnc2cc(Cl)ccc12` (centres unmarked) [Chloroquine] was 4.33. On to `CC(C)(C)NC1CCN(c2cc(NCc3ccc(Cl)cc3)nc3ccccc23)CC1` [GNS561], for which the PPT1 inhibition is reported as 25% in the data set on PPT1 [2] (1 μM after 3 h) and 50% in the data set on PPT1 [2] (1 μM after 72 h). Turning to `CCN(CC)CCNc1ccc(CO)c2sc3ccccc3c(=O)c12` [Hycanthone], on PPT1 [1], the pIC50 is 3.96. Compound `CCN(CCO)CCCC(C)Nc1ccnc2cc(Cl)ccc12` (centres unmarked) [Hydroxychloroquine] gave a pIC50 against PPT1 [1] of 3.96. Besides, the “SH-SY5Y IC50” value in data set [3] is “did not reach a 50% decrease in cell viability at the highest concentration tested”.

The inhibition is the change of the read-out against control, counted positive when it falls. A higher inhibition goes with a response far below the control. With `OC(c1cc(C(F)(F)F)nc2c(C(F)(F)F)cccc12)C1CCCCN1` (centres unmarked) [Mefloquine], at PPT1 [1] (compound 125 μM), the inhibition at 125 µM is not above 50%. In the case of `Cc1ncc([N+](=O)[O-])n1CCO` [Metronidazole], at PPT1 [1], the pIC50 was less than 4.00. Still for that read-out and setting: then `CCOC(=O)[N-]c1cn(N2CCOCC2)n[o+]1` [Molsidomine], with less than 4.00.

For orientation: % Inhibition means the share of the control response that was lost under treatment. On PPT1 [1], `CCCCCCCCCCC[C@@H](C[C@@H]1OC(=O)[C@H]1CCCCCC)OC(=O)[C@H](CC(C)C)NC=O` [Orlistat] gave a pIC50 of 6.75. Moreover, the “% Inhibition” value on PPT1 [1] (Spectrum Collection library screen, substrate 20 μM) stood at 90.7%. In addition, the “PPT1 inhibition in HepG2 cells (in words)” value on PPT1 in HepG2 cells is “poor PPT1 inhibition”. The “PPT1 inhibition in HepG2 cell extracts (in words)” value in data set [4] is given as “inhibited PPT1 in cell extracts”. In data set [5], the oral absorption entry is “poorly orally absorbed”. In turn, `Cc1ncc([N+](=O)[O-])n1CC(O)CCl` (centres unmarked) [Ornidazole] showed a pIC50 at PPT1 [1] of less than 4.00.

In the case of `CCCCCCCCCC[C@@H]1C(=O)O[C@H]1CCc1ccc(OC)c(OC)c1` [Palmostatin B], the pIC50 at PPT1 [1] was 7.93. On PPT1 in HepG2 cells, the “PPT1 inhibition in HepG2 cells (in words)” value is “poor PPT1 inhibition”. Moreover, in data set [4], the “PPT1 inhibition in HepG2 cell extracts (in words)” value is recorded as “inhibited PPT1 in cell extracts”. As for `CC(CN1c2ccccc2Sc2ccccc21)N(C)C` (centres unmarked) [Promethazine], the pIC50 on PPT1 [1] is less than 4.00.

In the case of `CCN(CC)CCCC(C)Nc1c2ccc(Cl)cc2nc2ccc(OC)cc12` (centres unmarked) [Quinacrine], the pIC50 at PPT1 [1] is approximately 3.77.

The compound `CO[C@H]1/C=C/O[C@@]2(C)Oc3c(C)c(O)c4c(O)c(c(/C=N/N5CCN(C6CCCC6)CC5)c(O)c4c3C2=O)NC(=O)/C(C)=C\C=C\[C@H](C)[C@H](O)[C@@H](C)[C@@H](O)[C@@H](C)[C@H](OC(C)=O)[C@@H]1C` [Rifapentine] had a pIC50 at PPT1 [1] of 4.20. Still for that read-out and setting: the value for `C[C@@H]1O[C@@H](OC[C@H]2O[C@@H](Oc3c(-c4ccc(O)c(O)c4)oc4cc(O)cc(O)c4c3=O)[C@H](O)[C@@H](O)[C@@H]2O)[C@H](O)[C@H](O)[C@H]1O` [Rutin trihydrate] was approximately 3.81; that for `Cn1nnc2c(C(N)=O)ncn2c1=O` [Temozolomide] was 3.63; that for `CN(C)[C@@H]1C(O)=C(C(N)=O)C(=O)[C@@]2(O)C(O)=C3C(=O)c4c(O)cccc4[C@@](C)(O)[C@H]3C[C@@H]12` [Tetracycline] was less than 4.00. Take `Cc1ccc(C(=O)c2cc(O)c(O)c([N+](=O)[O-])c2)cc1` [Tolcapone]: at PPT1 [1], the pIC50 is 3.75. The “blood–brain barrier penetration” value in data set [6] is given as “can penetrate the blood–brain barrier”. `COc1cc(C=O)ccc1O` [Vanillin] showed a pIC50 on PPT1 [1] of 3.19.

For the compound TVB-3166, the “PPT1 inhibition (in words)” value on PPT1 [1] (FASN inhibitors tested against PPT1) is given as “did not inhibit PPT1”.
